NR2E3 ag-1: agonists of human NR2E3 nuclear receptor; CHO-S Gal4-NCOR/VP16-NR2E3 two-hybrid, luciferase; Q9Y5X4; AID 602229; inhibition of corepressor binding, % at 3.98 µM; hit rate 0.35% among 360,000;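 active = inhibition above the mean of all tested compounds plus 3 SD, cut at about 70% in these data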;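 note: 0% = DMSO with NR2E3 transfected cells and 100% = cells lacking NR2E3 construct; higher means lower luciferase signal from less NR2E3 corepressor binding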
Target sequence (Q9Y5X4 whole entry, looked up, the tested form may be a part): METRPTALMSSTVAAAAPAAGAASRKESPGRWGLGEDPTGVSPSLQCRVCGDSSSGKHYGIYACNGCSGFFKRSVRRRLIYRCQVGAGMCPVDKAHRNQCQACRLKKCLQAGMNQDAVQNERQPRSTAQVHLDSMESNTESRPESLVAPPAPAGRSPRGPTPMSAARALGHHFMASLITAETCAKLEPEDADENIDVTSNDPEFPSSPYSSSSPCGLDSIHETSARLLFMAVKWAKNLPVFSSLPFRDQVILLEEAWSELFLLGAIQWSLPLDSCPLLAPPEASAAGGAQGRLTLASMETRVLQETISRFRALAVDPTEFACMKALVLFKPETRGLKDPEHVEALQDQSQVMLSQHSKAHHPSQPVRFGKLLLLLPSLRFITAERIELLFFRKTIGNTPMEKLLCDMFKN
HIV Env fusion: blocks HIV Env-driven cell-cell fusion; HeLa-JRFL Env/CEM21 cell fusion, luciferase; inhibition, % at 12.3 µM; hit rate 1.1% among 360,000;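 active = mean replicate inhibition score of at least 50 and every replicate individually at or above 50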;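 note: 0% = plate neutral controls and 100% = maraviroc near 300 nM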
NR2E3 ag-2: activates human photoreceptor nuclear receptor NR2E3; Q9Y5X4; GST-NR2E3/biotin-RetCOR TR-FRET, 1536-well; inhibition of corepressor binding, % at 4.78 µM; hit rate 0.12% among 320,000; AID 2300;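 active = percent inhibition above the cutoff of mean plus 3 SD of all tested compounds, set per screening campaign, cut at about 20% in these data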;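 note: 0% = DMSO wells and 100% = biotin wells as full block of FRET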
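Test system – NR2E3–RetCOR corepressor complex · Quantity – NR2E3 fusion 1.35 nM · Buffer or medium – Tris pH 7.5 · Incubation – Compound–protein incubation for 5 h at 4 °C · Technique – TR-FRET, Eu(K)-anti-GST donor, streptavidin-D2 acceptor, ex 340, em 617/671 nm · Evaluation – percent inhibition of 671/617 nm emission ratio versus biotin and DMSO controls · Plate – 1536-well format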
GAA850 FXN act: frataxin GAA850 promoter activation. HEK293 lucGAA850 FXN promoter luciferase reporter, 24 h; percent of 10 µM SAHA response. activation, % at 6 µM. hit rate 0.56% among 360,000;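 active = activation above the average of all compounds screened plus 3 SD, cutoff fixed separately per campaign, cut at about 7.5% in these data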;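 note: 0% = DMSO wells and 100% = 10 µM SAHA wells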
GalR3 antagonist: antagonists of human GalR3 | O60755 | HEK293 GalR3-CNG cAMP membrane potential fluorescence; galR3 body fused to GalR1 C-terminus | inhibition, % at 3 µM | hit rate 0.44% among 360,000;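 active = inhibition above the screen-wide average plus 3 SD, cut at about 13% in these data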;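 note: forskolin and galanin both at EC90 stimulate the cells; cAMP rise reported by CNG channel membrane potential dye signal; 0% = forskolin plus galanin with DMSO and 100% = forskolin alone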
V-ATPase pHluor: regulators of yeast V-ATPase proton transport. S. cerevisiae, pHLuorin cytosolic pH fluorescence. AID 504577. response, % at 10 µM. hit rate 0.37% among 350,000; in the data active = response mostly above about 7.3%, no sharp cut-off; inactive = mostly below about 5.4%; note: actives read high
VATPase regulator: regulators of yeast V-ATPase proton transport; hit rate 2% among 980; shares compounds with V-ATPase pHluor; response, % at 10 µM; AID 602197; S. cerevisiae pHLuorin cytosolic pH; in the data active = response above about 24%;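 note: plate controls were vehicle wells for no effect and positive control wells for full effect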
The depositor's hits bear a star; nt = no result shown; [ ] = another dose, or the depositor's remark. The list is not random: actives were taken first. Their share in the collection is about 2.2%.

SMILES	NR2E3 ag-1	HIV Env fusion	NR2E3 ag-2	GAA850 FXN act	GalR3 antagonist	V-ATPase pHluor	VATPase regulator
Cc1cc2ncc(-c3ncc(C(F)(F)F)cc3Cl)cn2n1	-96.5	nt	-0.4	-3.1	0.0	-0.5	nt
O=C(OCC(=O)N1CCN(c2ccccc2)CC1)c1ccccn1	-5.9	2.6	1.9	1.5	2.6	-5.7	nt
Cc1nc2ccsc2c(=O)n1-c1ccc(Cl)cc1	-5.0	-12.0	0.0	2.1	0.0	-1.6	-1.0
O=[N+]([O-])c1ccc(F)cc1OCc1nc(-c2cccs2)no1	-40.0	-33.4	nt	6.2	6.4	15.2*	0.0
CSc1nccc(N2CCN(c3ccc(F)cc3)CC2)n1	-19.8	-0.5	-1.6	3.5	-6.0	11.0*	-1.2
CC(CN1CCOCC1)OC(=O)Cc1ccc(Cl)cc1 (stereo not drawn)	16.0	4.4	0.0	-2.0	-7.2	11.5*	2.3
CCCN1C(=O)/C(=C/c2ccncc2)SC1=S	10.5	7.2	-2.3	2.2	-5.1	-5.3	nt
CS(=O)(=O)N1Cc2ccccc2CC1C(=O)OCC(=O)NCCc1ccc(S(N)(=O)=O)cc1 (stereo not drawn)	-11.1	-132.8	nt	-0.9	-3.6	12.4*	1.1
O=[N+]([O-])c1ccc2c(c1)C(O)n1nc(-c3ccc(Cl)cc3Cl)nc1S2 (stereo not drawn)	9.6	nt	0.2	-2.8	-0.7	7.3*	-0.7
Cc1ccc(OCCCC(=O)Nc2nc3ccccc3[nH]2)cc1	5.3	-1.9	1.8	0.8	0.7	2.6	nt
Cc1cccc(OCCCn2ccnc2)c1	-7.6	nt	-3.2	-3.0	-7.8	-1.4	nt
O=C(NCC1CCCCC1)c1ccccc1[N+](=O)[O-]	-17.3	-19.7	3.9	1.5	-8.0	12.6*	1.1
CCOc1ccc(C2C(C(=O)c3ccco3)=C(O)C(=O)N2CCCn2ccnc2)cc1 (stereo not drawn)	-24.6	-83.6	nt	1.4	6.1	0.5	nt
COc1nc(Cl)cn(-c2ccc(Cl)cc2)c1=O	-20.0	-18.5	-0.4	2.4	-3.0	-3.3	-0.7
C[C@H]1CCCCO[C@@H](CN(C)C(=O)c2ccncc2)[C@@H](C)CN([C@@H](C)CO)C(=O)c2cc(NC(=O)c3ccncc3)ccc2O1	nt	-1.5[16.7 µM]	nt	nt	nt	nt	nt
COc1cc(NC2c3ccccc3C(=O)N2Cc2ccccc2Cl)cc(OC)c1OC (stereo not drawn)	-10.3	49.6	-1.8	-1.9	-6.9	-5.3	nt
c1ccc(-c2nnc(-c3ccccc3)o2)cc1	-156.3	nt	-2.0	7.3	-0.4	-1.0	nt
CCCNC(=S)N1CCN(C)CC1	-5.8	9.7	-1.6	0.7	-1.9	8.2*	-4.8
O=c1c(C=Nc2ccc(Cl)cc2)c[nH]n1-c1cccc(Cl)n1	10.6	-0.3	3.1	0.3	-4.3	10.6*	-3.9
Cc1c(C)n(CCc2ccccc2)c2ncnc(NCCCO)c12	-136.4	-11.2	-1.9	2.8	-4.3	1.3	nt
CC1(C)C(=O)NCCN1C(=O)CC1C(=O)NCCN1CC(c1ccccc1)c1ccccc1 (stereo not drawn)	-0.6	-15.2	2.1	1.2	-5.1	3.0	nt
CC(C)CNC(C(=O)Nc1ccc([N+](=O)[O-])cc1Br)c1ccccc1 (stereo not drawn)	13.0	10.7	-3.5	3.8	-5.1	10.8*	1.5
C=CCNCCOc1c(C)cc(C)cc1Cl	-3.0	-19.0	-2.4	4.5	-5.6	7.7*	2.7
CCN1C(=O)[C@H]2[C@@H](c3ccc(C)cc3)N3C(=O)N(c4cccc(Cl)c4)C(=O)[C@@]3(C)[C@H]2C1=O	-7.6	37.1	-2.2	-0.2	-5.9	2.5	nt
CSc1nnc(-c2ccccc2)o1	-17.3	-5.8	1.8	1.1	-5.2	0.2	0.6
CCCCCCN1C=CC(=C2C(=O)c3ccccc3C2=O)C=C1	-93.4	43.5	-0.9	-6.2	-10.1	-3.3	nt
COCCN1CCN(C(=O)C2CCC(=O)N(CCc3cccc(F)c3)C2)CC1 (stereo not drawn)	24.4	10.6	4.7	-1.2	-1.2	7.4*	-7.1

High-throughput results deposited in PubChem BioAssay by several laboratories.
